Assay results of several laboratories.
Each line is one published result; the experiments were not run side by side.
Cell line: NCI-H460
Read-out: cell growth or viability

With `C[C@H](Nc1ccc2c(c1)OCCn1cc(N3C(=O)OC[C@H]3C(F)F)nc1-2)C(N)=O` the EC50 was 2.9 µM (ATP luminescence; 5 days).
`O=C(CSc1nc2ccccc2s1)N/N=C/c1ccc(OCC(=O)Nc2cccc([N+](=O)[O-])c2)cc1` has an IC50 of 15.8 µM (MTS; 72 h).
The viability of `COc1ccc(NC(=O)Nc2cccc(-c3cn(Cc4ccccc4C)nn3)c2)cc1` is reported as 80.7% (CCK-8; 50 µM; 72 h).
With `CCCCCCCCCCCCCCCCCCOc1ccccc1CC(=O)OCC[N+]1(C)CCCC1` the inhibition was 72.5% (SRB; 10 µM).
For `N#Cc1ccc(-c2cc(COc3cc(C(F)(F)F)nc4ccccc34)on2)cc1`, the IC50 was > 100 µM (MTS; 72 h).
`COc1ccc(NC(=O)Nc2ccc(-c3cn(Cc4ccc(C)cc4)nn3)cc2)cc1` has a viability of 83.2% (CCK-8; 50 µM; 72 h).
`CCCCCCCCCCCCCCCCCCOc1ccc(CC(=O)OCCC[N+](C)(C)C)cc1` gave an inhibition of 26.7% (SRB; 10 µM).
With `O=c1cc(OCc2cc(-c3ccc(Cl)cc3Cl)no2)c2ccccc2o1` the IC50 was > 100 µM (MTS; 72 h).
`COc1ccc(NC(=O)Nc2ccc(-c3cn(Cc4cccc(Cl)c4)nn3)cc2)cc1` has a viability of 87.4% (CCK-8; 50 µM; 72 h).
The inhibition of `CCCCCCCCCCCCCCCCCCOc1cccc(CC(=O)OCC[N+](C)(C)C)c1` is reported as 2.4% (SRB; 10 µM).
`O=c1cc(OCc2cc(-c3ccccn3)no2)c2ccccc2o1` gave an IC50 of > 100 µM (MTS; 72 h).
With `CCCCCCCCCCCCCCCCCCOc1ccccc1CC(=O)OCC[N+]1(C)CCCCC1` the inhibition was 37.8% (SRB; 10 µM).
For `COc1ccc(NC(=O)Nc2ccc(-c3cn(Cc4ccc(Br)cc4)nn3)cc2)cc1`, the viability was 86.6% (CCK-8; 50 µM; 72 h).
With `FC(F)(F)c1cc(OCc2cc(-c3ccccc3)no2)c2ccccc2n1` the IC50 was > 100 µM (MTS; 72 h).
`CCCCCCCCCCCCCCCCCCOc1cccc(CC(=O)OCC[N+]2(C)CCOCC2)c1` has an inhibition of 1% (SRB; 10 µM).
For `COc1ccc(NC(=O)Nc2ccc(-c3cn(Cc4ccc(Cl)cc4)nn3)cc2)cc1`, the viability was 86.8% (CCK-8; 50 µM; 72 h).
For `O=C(CSc1nc2ccccc2s1)N/N=C/c1ccc(OCC(=O)Nc2cccc(Cl)c2)cc1`, the IC50 was 29.6 µM (MTS; 72 h).
The IC50 of `c1ccc(-c2cc(CNc3cccc4cccnc34)on2)nc1` is reported as > 100 µM (MTS; 72 h).
`COc1ccc(NC(=O)NCc2cn(Cc3ccc(Br)cc3)nn2)cc1` gave a viability of 77.1% (CCK-8; 50 µM; 72 h).
`CCCCCCCCCCCCCCCCCCOc1ccccc1CC(=O)OCC[N+](C)(C)C` has an inhibition of 86.5% (SRB; 10 µM).
`N#Cc1ccc(-c2cc(CNc3cccc4cccnc34)on2)cc1` gave an IC50 of > 100 µM (MTS; 72 h).
`O=C(Nc1ccc(Cl)cc1)Nc1cccc(-c2cn(Cc3cccc(Br)c3)nn2)c1` gave a viability of 88.2% (CCK-8; 50 µM; 72 h).
`CCCCCCCCCCCCCCCCCCOc1ccc(CC(=O)OCC[N+](CC)(CC)CC)cc1` gave an inhibition of 15.8% (SRB; 10 µM).
With `COc1cc([C@@H]2c3cc4c(cc3[C@@H](O[C@@H]3O[C@@H]5CO[C@@H](C)O[C@H]5[C@H](O)[C@H]3O)[C@H]3COC(=O)[C@H]23)OCO4)cc(OC)c1O` the IC50 was 0.69 µM (MTS; 72 h).
With `Cc1ccccc1Cn1cc(-c2cccc(NC(=O)Nc3ccc(F)cc3)c2)nn1` the viability was 72.6% (CCK-8; 50 µM; 72 h).
For `CCCCCCCCCCCCCCCCCCOc1ccccc1CC(=O)OCC[N+]1(C)CCOCC1`, the inhibition was 30.8% (SRB; 10 µM).
The IC50 of `N#Cc1ccc(-c2cc(COc3cc(=O)oc4ccccc34)on2)cc1` is reported as > 100 µM (MTS; 72 h).
